Screening data (PubChem)
TRPC6 activator: mouse TRPC6 channel activation. hit rate 0.13% among 310,000. AID 2550. HEK293-TRPC6 membrane potential dye fluorescence; active compounds read high. Q61143. B-score at 10 µM;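 active = B-score of the integrated fluorescence ratio above library mean plus 3 SD, and starting fluorescence ratio within library mean plus 5 SD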;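 note: higher score means more depolarization so channel activation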
Target sequence (Q61143 whole entry, looked up): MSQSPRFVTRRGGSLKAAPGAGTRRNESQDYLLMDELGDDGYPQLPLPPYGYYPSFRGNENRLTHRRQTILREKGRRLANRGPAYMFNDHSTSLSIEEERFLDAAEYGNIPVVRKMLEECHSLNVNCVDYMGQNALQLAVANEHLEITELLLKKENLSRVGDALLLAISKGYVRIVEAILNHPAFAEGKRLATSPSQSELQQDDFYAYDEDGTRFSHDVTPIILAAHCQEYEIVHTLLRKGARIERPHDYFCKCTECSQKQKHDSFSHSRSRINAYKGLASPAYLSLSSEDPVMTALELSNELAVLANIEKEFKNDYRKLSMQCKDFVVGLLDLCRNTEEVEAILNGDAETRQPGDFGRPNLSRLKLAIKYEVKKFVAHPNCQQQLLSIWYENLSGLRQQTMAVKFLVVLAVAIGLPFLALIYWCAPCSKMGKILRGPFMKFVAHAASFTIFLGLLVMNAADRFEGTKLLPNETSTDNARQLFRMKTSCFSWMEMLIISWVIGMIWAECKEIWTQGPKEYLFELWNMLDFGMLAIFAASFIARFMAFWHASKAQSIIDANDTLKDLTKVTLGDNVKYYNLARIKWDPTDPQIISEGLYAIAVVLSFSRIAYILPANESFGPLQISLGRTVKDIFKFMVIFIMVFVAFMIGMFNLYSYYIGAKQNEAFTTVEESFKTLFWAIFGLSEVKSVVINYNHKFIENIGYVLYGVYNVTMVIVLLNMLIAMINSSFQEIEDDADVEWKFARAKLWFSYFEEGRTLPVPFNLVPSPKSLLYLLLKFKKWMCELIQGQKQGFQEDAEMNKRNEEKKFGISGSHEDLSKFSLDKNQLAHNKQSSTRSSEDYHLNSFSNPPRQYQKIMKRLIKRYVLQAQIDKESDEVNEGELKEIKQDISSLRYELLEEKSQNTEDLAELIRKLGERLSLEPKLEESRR
TRPC4 PAM: allosterically enhances the mouse TRPC4 cation channel. Q9QUQ5. HEK293 TRPC4beta/mu-opioid, DAMGO EC20, Fluo-4 Ca2+ flux; active compounds read high. B-score at 10 µM. hit rate 0.42% among 310,000. AID 2227;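 active = B-score of calcium response area above 5 SD of library B-scores, with initial fluorescence ratio within 5 SD of library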
TRPC4 inh: inhibitors of mouse TRPC4 channel; Q9QUQ5; HEK293 TRPC4beta/mu-opioid, DAMGO-evoked Fluo4 calcium flux; active compounds read low; B-score at 10 µM; hit rate 0.39% among 300,000; AID 2247;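 active = B-score over 3 SD under the library average, no early fluorescence shift, positive overall ratio signal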
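Assay system – HEK293 line stably carrying TRPC4beta and mu-opioid receptor · Doses – single dose · Detection – Fluo4 calcium-dye fluorescence, kinetic read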
TRPC6 inhibitor: mouse TRPC6 channel inhibition; Q61143; hit rate 1.1% among 310,000; HEK293-TRPC6, membrane potential dye, ACh-evoked depolarization; active compounds read low; B-score at 10 µM; AID 2553;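 active = B-score under library mean minus 3 SD, initial fluorescence not abnormally high, positive integrated signal ratio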;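 note: B-score derived from integrated fluorescence ratio over the kinetic read; more negative B-score means stronger inhibition of depolarization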
TRPC4 act: TRPC4 (mouse) channel activation; Q9QUQ5; HEK293 TRPC4beta/mu-opioid, Fluo4 calcium fluorescence; active compounds read high; B-score at 10 µM; hit rate 0.49% among 310,000;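 active = B-score above 5 SD of library B-scores, and initial fluorescence ratio not above library mean plus 5 SD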;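 note: positive B-score marks a calcium rise read as TRPC4 activation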
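Test system: HEK293 cells stably co-expressing mouse TRPC4beta and mu-opioid receptor | Schedule: Fluo4 dye loading 45 min at room temperature, 110 s recording | Measured by: Kinetic Fluo4 calcium fluorescence, 5 s baseline at 1 Hz | Evaluation: B score of integrated ratio | Controls: Buffer (low) and maximal DAMGO (high)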
Large screens that a line does not name were inactive. The list is not random: actives were taken first. Their share in the collection is about 2.3%.

CC(Oc1ccc(Cl)cc1Cl)c1nc(-c2ccccn2)no1 (stereo not given)	TRPC4 inh -6
CCc1ccc(NC(=S)N(CCCN2CCN(C)CC2)Cc2cccs2)cc1	TRPC4 PAM 10
O=C(NC1CCCCNC1=O)c1ccccc1 (stereo not given)	none
Clc1cccc(OCCN2CCNCC2)c1	TRPC4 act 97
CCCn1c(SCC(=O)N2CCN(CC)CC2)nc2c1c(=O)n(C)c(=O)n2C	none
CCOC(=O)C1CCN(CC(O)COc2ccc(C(C)(C)CC)cc2)CC1 (stereo not given)	none
O=C(CCN1CCN2CCCC2C1)N1c2ccccc2Sc2ccc(Cl)cc21 (stereo not given)	none
CC(=O)N(c1ccc(Cl)cc1)c1cn(C(C)=O)c2ccccc12	none
COc1cc2c(cc1OC)C(C)N(CCN1C(=O)c3ccccc3C1=O)CC2 (stereo not given)	none
CCOC(=O)C1(CCOc2ccccc2)CCN(Cc2ccc3c(c2)OCCO3)CC1	TRPC4 act 61
CC(=O)N1c2ccc(S(=O)(=O)N3CCCCC3)cc2CC1C(=O)NCc1ccc(N(C)C)cc1 (stereo not given)	none
Cc1ccc(-c2ccnc3nc(-n4cccc4)nn23)o1	none
Cc1cc(=O)oc2c(C)c(OCC(=O)NC3CCN(Cc4ccccc4)CC3)ccc12	none
O=C(O)c1ccc(N/N=C/c2ccc(C(F)(F)F)cc2)cc1	TRPC4 inh -5
CCOC(=O)C1(CCOc2ccccc2)CCN(Cc2ccc(-n3cccn3)cc2)CC1	TRPC4 inh -7
Cc1ccnc(NS(=O)(=O)c2ccc(CC(C)C)cc2)c1	TRPC4 PAM 13
CN1CCN(Cc2nc3c([nH]2)c(=O)[nH]c(=O)n3C)CC1	TRPC4 act 72
CC(=O)Nc1ccc(NC(=O)[C@@H](NC(=O)c2ccccc2F)C(C)C)cc1	none
Cc1ccc(S(=O)(=O)N2CCN(C(=O)c3ccc([N+](=O)[O-])cc3)C2)cc1	none
CNCCCOc1cc(C)cc(C)c1C	TRPC4 act 153
Clc1cccc(OCCCN2CCCC2)c1Cl	none
Cc1nc2cc(-c3sccc3-n3cccc3)nn2c(C)c1C	none
Cc1ccccc1C(=O)Nc1cccc(NC(=S)NC(=O)c2cccs2)c1	none
CCC1CCCCN1S(=O)(=O)c1ccc(C(=O)N(CCCN(C)C)c2nc3cc4c(cc3s2)OCO4)cc1 (stereo not given)	TRPC4 act 130
CCCCC(=O)N(c1ccc(C(=O)O)cc1)c1nc(-c2ccc(Cl)cc2)c(CC)s1	TRPC4 inh -6
Cc1nc2c(c(=O)c3ccccc3n2C)c(=O)n1C1CCCCCC1	none
O=C(C1CCCN(Cc2ccccc2)C1)N1CCc2ccccc2C1 (stereo not given)	TRPC4 act 160
CC(C)(C)c1ccc(C(=O)NC(=S)NNC(=O)c2cccs2)cc1	TRPC4 act 339
O=C(Nc1ccccc1)C1=C[C@@H](c2ccc(C(F)(F)F)cc2)C[C@@H](OCCCCO)O1	none
COc1ccccc1C(=O)NNC(=S)NC(=O)c1sc2ccccc2c1Cl	TRPC4 inh -8, TRPC4 act 48
CCOC(=O)C1(CCc2ccccc2)CCN(Cc2ccn[nH]2)CC1	TRPC4 inh -6
O=C(O)CCCC(=O)N1CCOCCOCCOCCOCC1	none
CCCCN(C)C(=O)Cn1cnc2sc(C)c(S(=O)(=O)N3CCN(c4ccccc4OC)CC3)c2c1=O	none
CC1Nc2nc(NC(=O)C(C)(C)C)[nH]c(=O)c2N(C)C1C (stereo not given)	none
COc1cc(C(=S)N2CCOCC2)cc(Br)c1OS(=O)(=O)c1ccccc1	none
CCOC(=O)C1(Cc2cccc(OC)c2)CCN(Cc2ccc3c(c2)OCCO3)CC1	TRPC4 act 56
CC(=O)C(=Cc1cn(-c2ccccc2)nc1-c1ccccc1)C(C)=O	none
COc1ccccc1CNCC(O)Cn1c2ccccc2c2ccccc21 (stereo not given)	TRPC4 act 80
O=C1CC(NS(=O)(=O)c2cccs2)CN1c1ccccc1 (stereo not given)	TRPC4 PAM 18
Cc1cc(-c2ccc(C)c(S(=O)(=O)N3CCN(c4ccc([N+](=O)[O-])cc4)CC3)c2)on1	none
O=C(CSc1nnc2ccc(-c3ccc(F)cc3)nn12)N1CCOCC1	none
Cc1ccc2oc(C(=O)N(C)Cc3ccc(C)o3)c(C)c2c1	TRPC4 inh -6
CCc1ccc(-n2c(SCC(=O)Nc3cccc(S(=O)(=O)NC4=NCCCCC4)c3)nc3ccccc3c2=O)cc1	none
Cc1ccc(C(=O)OCC(=O)N2CCc3ccccc32)cc1	TRPC4 PAM 11
CCOc1ccc(/C=C2\SC(=S)N(CCC(=O)N(CCO)c3ccccc3)C2=O)cc1	TRPC4 PAM 12
Cc1c(Cl)cccc1NC(=S)NCCc1ccccn1	TRPC4 act 60
CC1=NN(c2ccccc2)C(=O)/C1=C/c1c(O)n(-c2ccc(F)c(Cl)c2)[nH]c1=O	TRPC4 inh -8
COc1ccc2c(c1)c1ncn(CCCN3CCOCC3)c(=O)c1n2C	TRPC4 PAM 13
S=C(NCCc1ccccc1)NCC(c1ccco1)N1CCCCC1 (stereo not given)	TRPC4 act 60
Nc1nc2ccccc2n1CCOc1ccc(F)cc1	TRPC4 inh -6
COc1ccccc1N1CCN(CC(C)N(C(=O)C2CCCCC2)c2ccccn2)CC1 (stereo not given)	TRPC4 inh -6
CCn1cc(C(=O)O)c(=O)c2cnc(N3CCN(C(=S)Nc4ccccc4C(F)(F)F)CC3)nc21	none
COc1ccc(C(=O)NCc2nnc(SCC(=O)NC3CCCC3)o2)cc1	none
CCSc1ncc(CO)c(N)n1	none
CN1CCN(c2ncnc3c2[nH]c2ccc(F)cc23)CC1	none
COc1ccc(C(=O)NNC(=O)CN2CCC(n3nnc4cc(C)ccc43)CC2)cc1	TRPC4 PAM 16
CCN1CCN(c2ccc(S(=O)(=O)N3CCCCC3)cc2NC(=O)c2cccc(C)c2[N+](=O)[O-])CC1	TRPC4 act 132
CCN1CCCC1CNC(=O)c1cc2c(OC)cccc2[nH]1 (stereo not given)	TRPC4 act 154
CCOC(=O)c1cnc2ccc(OC)cc2c1NCc1ccccc1	none
Cc1cc(C(F)(F)F)n2nc(-c3cccs3)cc2n1	none
C=CCn1c(SCC(=O)Nc2ccc(Br)cc2)nc(O)c(CC)c1=O	none
CN(Cc1ccc(OC(F)F)cc1)C(=O)c1ccccc1Sc1ccccc1C#N	none
